# Results taken from BindingDB's records for doi:10.1016/j.bmcl.2012.04.051 (Ajinomoto Pharmaceuticals, 2012).
# Target: Voltage-dependent N-type calcium channel subunit alpha-1B (Homo sapiens, UniProt Q00975)
# Experiment: Inhibition of N-type voltage-dependent calcium channel CaV2.2 in human IMR32 cells assessed as inhibition of KCl-induced increase in intracellular calcium concentration preincubated for 4 to 5 mins before KCl challenge
# How it was run: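 IMR-32 cells on poly-L-lysine/collagen dishes, differentiated with 1 mM dibutyl-cAMP and 2.5 µM bromodeoxyuridine for 10–14 days. Loaded with 2.5 µM fura-2/AM, 37 °C, 30 min. HEPES recording medium with 1 µM nifedipine throughout. Calcium rise evoked by 60 mM KCl for 6 s, repeated every 5 min. Compound at 0.1, 1 or 10 µM; IC50 from ≥2 independent experiments.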
# Chain of Voltage-dependent N-type calcium channel subunit alpha-1B (Q00975 whole entry): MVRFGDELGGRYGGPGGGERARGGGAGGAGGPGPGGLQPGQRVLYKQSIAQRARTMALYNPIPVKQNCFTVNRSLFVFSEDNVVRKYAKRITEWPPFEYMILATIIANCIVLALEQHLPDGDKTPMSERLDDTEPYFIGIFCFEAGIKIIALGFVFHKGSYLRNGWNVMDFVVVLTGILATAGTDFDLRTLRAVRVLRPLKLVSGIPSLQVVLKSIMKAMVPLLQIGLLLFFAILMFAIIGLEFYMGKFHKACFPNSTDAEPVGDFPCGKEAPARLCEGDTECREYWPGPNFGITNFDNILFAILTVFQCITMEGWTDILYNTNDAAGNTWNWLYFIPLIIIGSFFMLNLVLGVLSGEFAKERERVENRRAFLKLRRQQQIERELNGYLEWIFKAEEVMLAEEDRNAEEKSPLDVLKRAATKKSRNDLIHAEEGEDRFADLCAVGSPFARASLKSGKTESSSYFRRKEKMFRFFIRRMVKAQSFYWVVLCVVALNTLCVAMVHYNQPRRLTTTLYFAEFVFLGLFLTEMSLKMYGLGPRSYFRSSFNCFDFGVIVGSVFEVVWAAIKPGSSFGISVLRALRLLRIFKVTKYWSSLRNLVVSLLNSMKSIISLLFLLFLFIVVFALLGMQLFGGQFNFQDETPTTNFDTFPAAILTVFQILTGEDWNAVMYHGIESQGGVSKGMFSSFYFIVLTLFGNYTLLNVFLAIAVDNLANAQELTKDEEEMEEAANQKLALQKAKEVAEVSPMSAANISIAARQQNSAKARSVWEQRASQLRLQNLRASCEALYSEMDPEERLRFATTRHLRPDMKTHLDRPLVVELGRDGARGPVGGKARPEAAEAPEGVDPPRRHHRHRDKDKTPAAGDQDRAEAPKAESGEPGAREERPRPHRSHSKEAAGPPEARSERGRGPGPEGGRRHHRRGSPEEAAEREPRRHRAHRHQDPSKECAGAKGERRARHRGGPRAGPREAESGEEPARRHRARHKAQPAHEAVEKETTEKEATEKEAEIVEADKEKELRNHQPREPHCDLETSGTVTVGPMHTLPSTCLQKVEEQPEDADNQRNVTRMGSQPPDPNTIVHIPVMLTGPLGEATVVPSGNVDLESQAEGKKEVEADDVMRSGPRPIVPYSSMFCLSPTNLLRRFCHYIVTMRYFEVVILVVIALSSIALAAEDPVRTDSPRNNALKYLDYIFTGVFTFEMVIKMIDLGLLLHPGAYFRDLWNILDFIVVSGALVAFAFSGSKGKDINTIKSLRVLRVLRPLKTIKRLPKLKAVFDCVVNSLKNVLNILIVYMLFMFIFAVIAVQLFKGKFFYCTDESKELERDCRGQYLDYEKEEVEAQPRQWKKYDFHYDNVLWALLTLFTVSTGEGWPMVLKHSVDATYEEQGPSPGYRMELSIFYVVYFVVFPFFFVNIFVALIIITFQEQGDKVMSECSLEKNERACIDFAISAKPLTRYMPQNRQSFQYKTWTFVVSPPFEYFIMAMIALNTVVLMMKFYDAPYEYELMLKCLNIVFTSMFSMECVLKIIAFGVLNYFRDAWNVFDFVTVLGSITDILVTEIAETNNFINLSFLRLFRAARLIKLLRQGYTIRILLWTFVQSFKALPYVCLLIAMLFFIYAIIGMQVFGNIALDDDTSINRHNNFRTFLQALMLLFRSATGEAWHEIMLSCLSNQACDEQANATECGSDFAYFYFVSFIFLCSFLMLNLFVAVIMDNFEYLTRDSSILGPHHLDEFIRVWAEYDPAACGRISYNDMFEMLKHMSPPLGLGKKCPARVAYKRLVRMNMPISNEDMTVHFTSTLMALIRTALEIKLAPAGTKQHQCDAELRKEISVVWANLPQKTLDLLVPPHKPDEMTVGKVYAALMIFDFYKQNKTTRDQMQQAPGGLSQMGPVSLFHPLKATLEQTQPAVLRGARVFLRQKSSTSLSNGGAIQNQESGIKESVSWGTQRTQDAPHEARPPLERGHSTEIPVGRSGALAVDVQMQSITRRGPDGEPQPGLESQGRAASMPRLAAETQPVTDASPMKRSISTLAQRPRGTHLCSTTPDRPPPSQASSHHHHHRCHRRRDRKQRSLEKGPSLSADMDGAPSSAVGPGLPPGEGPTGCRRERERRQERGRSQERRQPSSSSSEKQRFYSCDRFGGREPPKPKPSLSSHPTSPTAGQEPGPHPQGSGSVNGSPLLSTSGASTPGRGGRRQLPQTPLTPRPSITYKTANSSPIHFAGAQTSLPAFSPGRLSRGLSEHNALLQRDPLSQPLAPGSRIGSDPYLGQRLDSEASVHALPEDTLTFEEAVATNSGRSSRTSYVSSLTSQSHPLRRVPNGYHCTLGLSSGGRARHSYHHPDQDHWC
row,Structure (SMILES),IC50 [nM]
1,COC(OC)C1=C(C(=O)OC/C=C/c2ccccc2)C(c2ccc(Cl)cc2)C(C(=O)O)C=N1 (configuration not stated),1100
2,COC(OC)C1=C(C(=O)OC/C=C/c2ccccc2)C(c2cccc(Cl)c2)C(C(=O)O)C=N1 (configuration not stated),1100
3,O=C(OC/C=C/c1ccccc1)C1=CN=CC(C(=O)O)C1c1cccc(C(F)(F)F)c1 (configuration not stated),1200

# Continued by falling IC50, values first:
row,IC50 [nM],Structure (SMILES)
1,1200,COc1c(Cl)cc(C2C(C(=O)OC/C=C/c3ccccc3)=C(C(OC)OC)N=CC2C(=O)O)cc1Cl (configuration not stated)
2,1200,O=C(OC/C=C/c1ccccc1)C1=CN=CC(C(=O)O)C1c1ccc(Cl)cc1 (configuration not stated)
3,1100,COC(OC)C1=C(C(=O)OC/C=C/c2ccccc2)C(c2cccc(C(F)(F)F)c2)C(C(=O)O)C=N1 (configuration not stated)
4,580,COc1c(Cl)cc(C2C(C(=O)OC/C=C/c3ccccc3)=CN=CC2C(=O)O)cc1Cl (configuration not stated)
